The nature of experiment [1]: inhibitors of TNFa-induced NFkB p65 translocation, primary screen, imaging, HUVEC, MLSMR starter and 10KST1 sets (AID 438;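 active means inhibition above 20% together with a positive visual image hit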;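 further: compound added about 3h40 before a 20 min TNFalpha stimulation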;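 on inhibition: signal is the nuclear over cytoplasmic p65 intensity ratio per well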). To be noted: HUVEC TNFa-induced p65 nuclear translocation; cell count: measured here: nuclei count (cytotoxicity indicator), at 2.08 µM; inhibition: at 2 µM, stronger effect = higher value, 0% TNFa-plus-vehicle, 100% no-TNFa wells.
A short description of experiment [2]: endothelial E-selectin expression blockers – imaging, HUVEC, immunofluorescence, MLSMR starter and 10KST1 sets, primary screen (AID 487;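 active means visually confirmed hit in the image check and inhibition above 20%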;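 on inhibition: signal is fraction of cell area covered by stained E-selectin grains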;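 on nuclei count: 100% = median nuclei count of all wells on the same plate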). To be noted: HUVEC TNFalpha-induced E-selectin immunofluorescence imaging, at 2 µM; inhibition: stronger effect = higher value; nuclei count: measured here: cell number, toxicity.
The nature of experiment [3]: Primary imaging screen for DUSP6 inhibitors that restore phospho-Erk in transfected HeLa cells, chemical complementation (AID 609;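 active means compounds giving at least 50% inhibition in the cell-based MKP-3 phosphatase rescue imaging test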;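 on inhibition: phospho-Erk level distribution per well compared with pooled transfected vehicle control wells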). As to conditions: HeLa MKP-3 transfected, phospho-Erk imaging KS statistic, at 10 µM, cells stimulated with TPA for 15 min.
For experiment [4], the target named is Dual specificity protein phosphatase 6 (Homo sapiens) (UniProt Q16828). The description is as above. As to conditions: HeLa MKP-3 transfected, phospho-Erk imaging KS statistic; at 10 µM; stronger effect = higher value; cells stimulated with TPA for 15 min.
Chain of Dual specificity protein phosphatase 6 (Homo sapiens) (Q16828 whole entry, looked up): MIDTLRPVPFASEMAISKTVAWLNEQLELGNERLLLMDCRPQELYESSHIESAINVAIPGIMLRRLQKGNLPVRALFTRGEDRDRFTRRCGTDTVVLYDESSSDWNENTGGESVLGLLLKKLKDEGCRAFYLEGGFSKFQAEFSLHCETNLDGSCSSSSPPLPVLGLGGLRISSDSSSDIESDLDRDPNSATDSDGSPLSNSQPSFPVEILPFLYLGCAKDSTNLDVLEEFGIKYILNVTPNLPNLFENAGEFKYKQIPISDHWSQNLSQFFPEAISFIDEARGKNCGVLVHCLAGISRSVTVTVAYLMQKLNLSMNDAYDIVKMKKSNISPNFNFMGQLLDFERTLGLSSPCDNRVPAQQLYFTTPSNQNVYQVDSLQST
Experiment [5] has as its target Voltage-gated potassium channel subunit beta-2 (Rattus norvegicus) (UniProt P62483). The experiment is described as follows: inhibitors of rat Kvbeta2 reductase activity – biochemical, NADPH fluorescence, primary screen (AID 622).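 Further: slope of raw intensity against log time taken from 70 to 1610 s.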 To be noted: recombinant KvBeta, 4-cyanobenzaldehyde reduction, at 10 µM, stronger effect = higher value.
For experiment [6] the target is unchanged. The experiment is described as follows: enhancers of rat Kvbeta2 NADPH turnover – biochemical, NADPH fluorescence, primary screen (AID 623;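 active means NADPH fluorescence slope more negative than the mean of all samples by about 3 SD, 99.7% confidence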;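 further: fluorescence intensity change per second fitted from 20 to 320 s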). To be noted: Recombinant KvBeta, NADPH fluorescence decrease slope, 10 min; at 10 µM; stronger effect = lower value.
Experiment [7] has as its target Alpha-2C adrenergic receptor (Homo sapiens) (UniProt P18825). The experiment is described as follows: compounds altering alpha2C-coupled GIRK flux – cell-based, HEK293 alpha2C/GIRK1/2, thallium flux, primary screen (AID 624;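 active means fluorescence slope after compound addition differing from the mean of all screened samples at 99.7% confidence, in either direction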;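 further: slope of fluorescence ratio to pre-addition baseline per second over 15 to 24 s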). As to conditions: thallium flux BTC fluorescence, at 10 µM, actives lie on both sides.
Experiment [8] can be described thus: inhibitors of larval lipid processing in zebrafish, primary screen, whole organism, PED6 fluorescence, gall bladder and intestine (AID 686;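 active means a full or partial loss of lipid-probe fluorescence in the fish gall bladder, intestine or both, judged by eye; inactive means no fluorescence loss, or compound toxic to the fish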;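 further: larvae 5 to 7 days old with five fish per well; signal comes from phospholipase A2 cleavage of quenched PED6 carried via bile; overnight exposure to compound and PED6 before scoring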). As to conditions: Zebrafish larvae PED6 lipid processing, fluorescence scoring; screened at 20 µM (by protocol). An outline of the steps:
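Also added: quenched phospholipase substrate PED6, 100 nM final, ingested by larvae; System: zebrafish larvae, 5-7 d; Quantity: 5 larvae per well; Compound: 20 µM single dose; Schedule: overnight compound and PED6 incubation; Read-out: visual per-well fluorescence inhibition score; Measured by: By-eye fluorescence microscopy; Medium: E3.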

Experiment [9] can be described thus: loss of swimming-algae plug formation – whole organism, Chlamydomonas reinhardtii, WT vs cilia-less mutant, absorbance, 96-well, primary screen (AID 463189;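 active means inhibition at or above 50% relative to wild type and mutant plate controls; inactive means inhibition below 50%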;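 further: 0% = wild type cc124 cells in DMSO and 100% = ciliumless bld1 mutant cells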). To be noted: Chlamydomonas reinhardtii gravitaxis, OD600 absorbance, 2 days; at 10 µM; stronger effect = higher value.
Setting [10] is: measured here: cell density z-score.
[11] abbreviates: measured here: nuclear c-Myc green intensity z-score.
The mark [12] stands for this setting: measured here: nuclear pErk red intensity z-score, stronger effect = higher value.

Molecules are shown by their SMILES. Active and inactive are the calls of the source.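 How the source made its calls, unless noted: active means fluorescence slope higher than the sample average by over 3 SD (cut at about -0.22 in these data, passing the limit was not always enough); inactive means the rest.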

Chain of Alpha-2C adrenergic receptor (Homo sapiens) (P18825 whole entry, looked up): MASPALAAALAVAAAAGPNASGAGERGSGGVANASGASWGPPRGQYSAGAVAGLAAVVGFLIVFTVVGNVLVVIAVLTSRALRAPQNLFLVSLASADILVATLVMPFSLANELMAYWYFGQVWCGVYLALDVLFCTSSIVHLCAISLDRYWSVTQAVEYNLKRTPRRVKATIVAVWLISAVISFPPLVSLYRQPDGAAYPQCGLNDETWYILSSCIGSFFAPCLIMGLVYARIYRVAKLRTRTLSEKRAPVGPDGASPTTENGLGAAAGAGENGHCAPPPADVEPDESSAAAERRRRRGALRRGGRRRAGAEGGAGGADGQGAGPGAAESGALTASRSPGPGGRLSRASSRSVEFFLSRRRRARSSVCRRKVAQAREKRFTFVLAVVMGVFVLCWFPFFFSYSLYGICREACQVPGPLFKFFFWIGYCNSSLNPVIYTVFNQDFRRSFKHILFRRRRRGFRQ
Chain of Voltage-gated potassium channel subunit beta-2 (Rattus norvegicus) (P62483 whole entry, looked up): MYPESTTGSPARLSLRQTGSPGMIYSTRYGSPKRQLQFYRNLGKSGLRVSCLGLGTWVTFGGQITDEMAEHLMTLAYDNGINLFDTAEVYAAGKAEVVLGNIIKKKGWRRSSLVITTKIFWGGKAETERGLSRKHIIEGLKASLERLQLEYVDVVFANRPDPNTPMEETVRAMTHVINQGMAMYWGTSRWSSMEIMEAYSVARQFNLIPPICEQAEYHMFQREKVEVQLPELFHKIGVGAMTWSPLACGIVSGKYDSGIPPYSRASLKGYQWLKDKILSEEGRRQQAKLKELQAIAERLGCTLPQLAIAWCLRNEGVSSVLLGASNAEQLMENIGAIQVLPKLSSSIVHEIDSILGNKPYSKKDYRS

A word on the inhibition: it is the change of the read-out against control, counted positive when it falls. As to `CCC1(C)Cc2c(sc3c2c(=O)n(C)c2nnc(SCc4ccccc4)n32)CO1` (centres undefined), in [1], the cell count is 584. In addition, the inhibition was 1.3% (inactive) in experiment [1], -171% (inactive) in experiment [2], 3.56% (inactive) in experiment [4] and 16.4% (inactive) in [9]. This compound also gave a nuclei count in experiment [2] of 156%. For the same compound, the z-score is -0.0769 in [3] (setting [10]), -0.7 in [3] (setting [11]) and -1.21 in experiment [3] (setting [12]). Also, the fluorescence slope in experiment [5] was -0.286 (inactive). Besides, the NADPH fluorescence slope in experiment [6] was -6.4e-06 (inactive). Besides, in experiment [7], the slope is 0.00603 (inactive). For the same compound, the call in experiment [8] was inactive.

With `CC1(C)CC(=O)C(CCCN2C(=O)c3ccccc3C2=O)C(=O)C1`, the cell count in experiment [1] stood at 527. In addition, the inhibition in [1] is 0.1% (inactive); in [2], 10.1% (inactive); in [4], -5.26% (inactive); in experiment [9], 18% (inactive). Moreover, in experiment [2], the nuclei count turned out to be 93.2%. The results for the z-score in experiment [3] (setting [10]), in [3] (setting [11]) and in experiment [3] (setting [12]) were -0.253, 0.312 and -1.11, respectively. Further, the fluorescence slope in experiment [5] is -0.379 (inactive). The NADPH fluorescence slope in [6] is -1.5e-05 (inactive). For the same compound, the slope in experiment [7] is 0.00431 (inactive). The compound was classed as inactive in [8].

Regarding `CN(Cc1c(O)ccc2c1oc(=O)c1ccccc12)C1CCCCC1`, the cell count in experiment [1] amounted to 585. The inhibition in [1] was -2.8% (inactive); in experiment [2] it was 6.7% (inactive); in experiment [4] it was -4.27% (inactive); in experiment [9], 3.79% (inactive). In experiment [2], this compound displayed a nuclei count of 172%. In addition, the values for the z-score in experiment [3] (setting [10]), in [3] (setting [11]) and in experiment [3] (setting [12]) were 0.636, 0.684 and 0.214, respectively. In experiment [5], the fluorescence slope is -0.348 (inactive). The NADPH fluorescence slope in experiment [6] was -7e-05 (inactive). In addition, in experiment [7], the slope is 0.00514 (inactive). Besides, the call in experiment [8] was inactive.

Regarding `COc1ccccc1-c1nnc2sc(C3CCCCC3)nn12`, the cell count in [1] was determined as 531. Moreover, the inhibition in experiment [1] was -12.5% (inactive); in experiment [2] it was -318% (inactive); in experiment [4] it was -0.674% (inactive); in [9] it was 11.6% (inactive). The compound also showed a nuclei count in [2] of 161%. The z-score in experiment [3] (setting [10]) was -0.671; in experiment [3] (setting [11]), 0.45; in experiment [3] (setting [12]), 0.848. Moreover, the fluorescence slope in experiment [5] is -0.405 (inactive). Besides, the NADPH fluorescence slope in experiment [6] is -0.000298 (inactive). Also, in [7], the slope is 0.00423 (inactive). Moreover, the outcome in [8] is “active; no signal in intestine only”.

For the compound `CCc1nc(SCc2cccnc2)c(C#N)cc1C`, the cell count in experiment [1] came out at 594. For the same compound, the inhibition is -3.5% (inactive) in [1], -81.5% (inactive) in experiment [2], 2.46% (inactive) in experiment [4] and 50.3% (active) in experiment [9]. Moreover, the nuclei count in [2] was 176%. Moreover, the z-score in experiment [3] (setting [10]) was 0.241; in experiment [3] (setting [11]) it was -0.223; in experiment [3] (setting [12]), -1.08. Further, in experiment [5], the fluorescence slope is -0.341 (inactive). Further, in experiment [6], the NADPH fluorescence slope was 8.2e-06 (inactive). The slope in experiment [7] was 0.00538 (inactive). Also, the call in experiment [8] was inactive.

With `COc1cccc(/C(O)=C2/C(=O)C(=O)N(CCCN(C)C)C2c2cccc(Cl)c2)c1` (centres undefined), the cell count in [1] was determined as 339. Besides, the inhibition in experiment [1] is -13.6% (inactive); in [2] it was -326% (inactive); in experiment [4] it was 11.3% (inactive); in [9], 1.66% (inactive). Further, in experiment [2], the nuclei count stood at 182%. The z-score in [3] (setting [10]) was 0.0823; in experiment [3] (setting [11]), -0.754; in experiment [3] (setting [12]) it was 0.354. Besides, the fluorescence slope in experiment [5] was -0.436 (inactive). The NADPH fluorescence slope in experiment [6] is -5.7e-05 (inactive). The slope in experiment [7] was 0.00508 (inactive). For the same compound, in [8], the outcome was inactive.

Consider `Cc1ccc(N2C(=O)[C@@H]3[C@H](C2=O)C2CCCN2[C@@H]3C(=O)c2ccccc2)cc1` (some centres undefined), for which, in [1], the cell count is 329. For the same compound, the inhibition is -6.6% (inactive) in [1], -25.8% (inactive) in [2], -8.59% (inactive) in experiment [4] and 0.279% (inactive) in experiment [9]. In addition, the nuclei count in experiment [2] was determined as 146%. Besides, the figures for the z-score in experiment [3] (setting [10]), in experiment [3] (setting [11]) and in experiment [3] (setting [12]) were 1.29, -0.857 and 1.07, respectively. The fluorescence slope in experiment [5] was -0.42 (inactive). Besides, the NADPH fluorescence slope in experiment [6] is -0.000146 (inactive). The slope in experiment [7] was 0.00854 (inactive). Also, in experiment [8], the call was inactive.

For the compound `CN1C(=O)NC(NC(=O)c2ccco2)(C(F)(F)F)C1=O` (centres undefined), in [1], the cell count came to 489. The inhibition is -3.4% (inactive) in experiment [1], -78% (inactive) in experiment [2], 3.5% (inactive) in [4] and -10.1% (inactive) in experiment [9]. Further, in experiment [2], the nuclei count was found to be 116%. The results for the z-score in experiment [3] (setting [10]), in experiment [3] (setting [11]) and in experiment [3] (setting [12]) were -0.0785, -0.489 and 0.527, respectively. Besides, the fluorescence slope in [5] is -0.504 (inactive). The NADPH fluorescence slope in experiment [6] was -6e-05 (inactive). Besides, the slope in [7] is 0.00753 (inactive). The call in experiment [8] was inactive.

Consider `Nc1ncnc2nc(SCc3ccccc3)[nH]c12`, for which, in experiment [1], the cell count amounted to 352. Further, the inhibition was 2.1% (inactive) in [1], -52.6% (inactive) in experiment [2], -7.01% (inactive) in experiment [4] and 8.96% (inactive) in experiment [9]. The same compound had a nuclei count in [2] of 152%. Also, the z-score in [3] (setting [10]) was -0.893; in experiment [3] (setting [11]) it was 1.92; in [3] (setting [12]), 0.814. Moreover, the fluorescence slope in experiment [5] was -0.432 (inactive). The NADPH fluorescence slope in experiment [6] is -0.00013 (inactive). Further, in [7], the slope was 0.00504 (inactive). The compound was classed as inactive in experiment [8].

Regarding `C=CCOc1nc2c(c(=O)n(C)c(=O)n2C)n1Cc1ccc(Cl)cc1Cl`, the cell count in experiment [1] is 555. The inhibition in experiment [1] was 1.8% (inactive); in [2] it was -31.1% (inactive); in [4], -6.48% (inactive); in experiment [9] it was 4.68% (inactive). This compound also showed a nuclei count in experiment [2] of 103%. Besides, the z-score is -0.56 in experiment [3] (setting [10]), -0.295 in experiment [3] (setting [11]) and 0.979 in experiment [3] (setting [12]). Further, in experiment [5], the fluorescence slope is -0.591 (inactive). Also, the NADPH fluorescence slope in experiment [6] is -4.9e-05 (inactive). Also, the slope in experiment [7] was 0.00522 (inactive). Further, the compound was classed as inactive in experiment [8].

As for `COC(=O)c1[nH]c2cc(OC)ccc2c1NC(=O)CN1CCC(C(N)=O)CC1`, the cell count in experiment [1] was 363. Also, the inhibition in experiment [1] is 2.6% (inactive); in [2], 14.4% (inactive); in experiment [4], 9.42% (inactive); in [9], 25.6% (inactive). In [2], this compound yielded a nuclei count of 134%. Moreover, the results for the z-score in experiment [3] (setting [10]), in [3] (setting [11]) and in experiment [3] (setting [12]) were 0.612, -0.732 and -0.532, respectively. Also, in [5], the fluorescence slope was -0.434 (inactive). Besides, in [6], the NADPH fluorescence slope is -0.000147 (inactive). The slope in experiment [7] is 0.00651 (inactive). Moreover, the call in experiment [8] was inactive.

With `C=CCOc1nc2c(c(=O)n(C)c(=O)n2C)n1Cc1ccccc1Cl`, in experiment [1], the cell count came out at 617. For the same compound, the inhibition is 0.6% (inactive) in [1], 39.7% (inactive) in experiment [2], 16.8% (inactive) in experiment [4] and 1.08% (inactive) in experiment [9]. For the same compound, the nuclei count in [2] turned out to be 155%. The z-score in experiment [3] (setting [10]) is -1.51; in experiment [3] (setting [11]), -0.0292; in [3] (setting [12]), 0.274. Besides, the fluorescence slope in experiment [5] was -0.515 (inactive). In addition, the NADPH fluorescence slope in [6] is -0.000108 (inactive). Also, the slope in experiment [7] was 0.0054 (inactive). For the same compound, the result in experiment [8] was inactive.

For `CCCSc1nc(C)c(CC(=O)OCC)c(=O)[nH]1`, the cell count in experiment [1] amounted to 573. In addition, the inhibition is -10.2% (inactive) in [1], -162% (inactive) in experiment [2], 1.98% (inactive) in experiment [4] and 6.42% (inactive) in experiment [9]. The compound further showed a nuclei count in experiment [2] of 138%. For the same compound, the z-score in [3] (setting [10]) is -0.128; in experiment [3] (setting [11]), -1.19; in experiment [3] (setting [12]), 1.09. The fluorescence slope in experiment [5] was -0.508 (inactive). Also, in [6], the NADPH fluorescence slope is -6e-05 (inactive). The slope in experiment [7] is 0.008 (inactive). For the same compound, in [8], the outcome was inactive.

The values are drawn from PubChem BioAssay.
